Two molecules from ChEMBL document CHEMBL5543129, “Peptide Inhibitor Targeting the Extraterminal Domain in BRD4 Potently Suppresses Breast Cancer Both In Vitro and In Vivo” (J Med Chem, 2024) can be followed below.

Active and inactive are the calls of the source. No cut-off for these calls is given here. Square brackets hold non-standard residues; d marks the D form. Peptide text beside a SMILES is read from it. Hyp = O=C(O)[C@@H]1C[C@@H](O)CN1; Ahx = NCCCCCC(=O)O

Data set [1] deals with T47D. The data set can be described thus: Inhibition of colony formation in human T47D cells at 10 uM incubated for 2 weeks in presence of tamoxifen by crystal violet staining based assay. Format: functional, cell-based. In outline: (§1)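 Cells are seeded at 1 × 10^3/well and treated with peptide (10 μM) for 2 weeks, alone or with JQ1 5 μM, iJMJD6 10 μM, ICI 2.5 μM, or tamoxifen 3 μM (tamoxifen-resistant lines). Colonies are stained with crystal violet, dissolved in 10% acetic acid, and read at 590 nm. Three biological repeats.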

The test system of data set [2] is MDA-MB-231. The data set can be described thus: Downregulation of CCND1 gene expression in human MDA-MB-231 cells at 10 uM incubated for 6 hrs by RT-qPCR analysis. Format: functional, cell-based. In outline: (§2)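 Cells treated with peptide (10 μM) for 6 h; c-Myc, N-myc and CCND1 mRNA measured by RT-qPCR. Three biological repeats.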
(Quantitative PCR measures a nucleic acid by following its amplification.)

Data set [3] relates to T47D. The data set can be described thus: Inhibition of colony formation in human T47D cells at 10 uM incubated for 2 weeks by crystal violet staining based assay. Format: functional, cell-based. In outline:
as §1

Data set [4] is described as follows: Toxicity in BALB/c mouse xenografted with human MCF7 cells assessed as change in organ weight at 2.5 mg/kg, ip administered every 2 days in presence of 12.5 mg/kg fulvestrant. Format: organism-based. The note with it: in vivo, 48 h. For orientation: Xenograft models place foreign cells or tissue in a host animal.
The nature of data set [5]: Toxicity in BALB/c mouse xenografted with human […] cells assessed as change body weight at 12.5 mg/kg, ip administered every 2 days in presence of 50 mg/kg JQ1. Format: organism-based. The note with it: in vivo, 48 h. In outline:
(§3)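 Female BALB/c nude mice (4–6 weeks) carried sc MDA-MB-231 xenografts (5 × 10^6 cells) and were randomized at about 50 mm3. Peptide (12.5 mg/kg ip in saline) and JQ1 (50 mg/kg ip, DMSO/10% HPBCD 1:10) were given every 2 days, alone or combined. Body weight was recorded, and heart, liver, spleen, lung and kidney morphology and weight were assessed.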

Data set [6] can be described thus: Downregulation of JMJD6 protein expression in human MDA-MB-231 cells assessed as fold change in remaining JMJD6 level at 10 uM incubated for 24 hrs by immunoblotting analysis (reference value: 1). Format: functional. In outline:
(§4)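 Cells treated with peptide (10 μM) for 24 h. Lysates in Tris/NaCl/EDTA/1% Triton X-100, run on 10% SDS-PAGE and immunoblotted with ECL detection. β-actin as loading control. Three repeats, quantified against untreated cells.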

A short description of data set [7]: Toxicity in BALB/c mouse xenografted with human MDA-MB-231 cells assessed as change in heart morphology at 12.5 mg/kg, ip administered every 2 days in presence of 50 mg/kg JQ1. The settings on record: in vivo, 48 h. Format: organism-based. In outline:
as §3

Data set [8] in a line: Toxicity in BALB/c mouse xenografted with human MCF7 cells assessed as change in kidney morphology at 12.5 mg/kg, ip administered every 2 days in presence of 50 mg/kg JQ1. Format: organism-based. The note with it: in vivo, 48 h.
In data set [9] the test system is MCF7. The data set can be described thus: Downregulation of […] gene expression in human MCF7 cells at 10 uM incubated for 6 hrs by RT-qPCR analysis. Format: functional, cell-based. In outline: as §2
Data set [10] in a line: Downregulation of c-Myc protein expression in BALB/c mouse tumor xenografted with human MCF7 cells assessed as fold change in remaining c-Myc level at 25 mg/kg, ip administered every 2 days by immunoblotting analysis. It counts as functional. In outline:
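Female BALB/c nude mice (4–6 weeks) carry subcutaneous MCF7 or MDA-MB-231 grafts (5 × 10^6 cells). MCF7 mice are brushed with E2 (10–2 M) every 2 days. Dosing starts at ~50 mm3: peptide in normal saline, ip every 2 days. Tumour lysates are immunoblotted with β-actin as loading control; repeated three times.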

Data set [11] is described as follows: Toxicity in BALB/c mouse xenografted with human MDA-MB-231 cells assessed as change in liver morphology at 12.5 mg/kg, ip administered every 2 days in presence of 50 mg/kg JQ1. Format: organism-based. The note with it: in vivo, 48 h. In outline:
as §3

Data set [12] is described as follows: Toxicity in BALB/c mouse xenografted with human MCF7 cells assessed as change in lung at 12.5 mg/kg, ip administered every 2 days in presence of 12.5 mg/kg JMJD6 inhibitor. It counts as organism-based. The settings on record: in vivo, 48 h. In outline: (§5)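 Female BALB/c nude mice carried MCF7 xenografts (5 × 10^6 cells sc, E2 10–2 M brushed every 2 days) and were randomized at about 50 mm3. Peptide was given at 12.5 mg/kg ip every 2 days, and iJMJD6 (DMSO/PBS 1:20) at 12.5 mg/kg ip every other day, alone or combined. Body and organ weights were recorded.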

Data set [13] can be described thus: Downregulation of BRD4 protein expression in human MCF7 cells assessed as fold change in remaining BRD4 level at 10 uM incubated for 24 hrs by immunoblotting analysis (reference value: 1). It counts as functional. In outline: as §4
A general note: In western blotting, separated proteins are transferred to a membrane and probed.

The test system of the next data set is Mus musculus. The data set can be described thus: Downregulation of N-myc mRNA expression in BALB/c mouse tumor xenografted with human MCF7 cells at 25 mg/kg, ip administered every 2 days by RT-qPCR analysis. It counts as functional, organism-based.
In data set [14] the test system is MCF7. The data set can be described thus: Antiproliferative activity against human MCF7 cells at 10 uM incubated for 1 week in presence of 5 uM JQ1 by CellTiter 96 Aqueous One Solution based assay. Format: functional, cell-based. The note with it: time 1.0 weeks. In outline: (§6)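 Cells seeded at 2 × 10^3/well and treated with peptide (10 μM) alone or combined with JQ1 (5 μM), iJMJD6 (10 μM) or ICI (2.5 μM), as the line states. Viability read by MTS reagent, 1 h at 37 °C, A490. Three biological repeats.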

The nature of data set [15]: Downregulation of CCND1 protein expression in human MCF7 cells assessed as fold change in remaining CCND1 level at 10 uM incubated for 24 hrs by immunoblotting analysis (reference value: 1). It counts as functional. In outline:
as §4

Data set [16] can be described thus: Toxicity in BALB/c mouse xenografted with human MCF7 cells assessed as change in liver morphology at 12.5 mg/kg, ip administered every 2 days in presence of 50 mg/kg JQ1. It counts as organism-based. The settings on record: in vivo, 48 h.
In data set [17] the test system is MCF7. The data set can be described thus: Antiproliferative activity against human MCF7 cells at 10 uM incubated for 1 week in presence of JMJD6 inhibitor by CellTiter 96 Aqueous One Solution based assay. It counts as functional, cell-based. The note with it: time 1.0 weeks. In outline: as §6
Data set [18] has as its system MDA-MB-231. The data set can be described thus: Inhibition of cell migration in human MDA-MB-231 cells at 10 uM incubated for 24 hrs in presence of JMJD6 inhibitor by inverted microscopic analysis. It counts as functional, cell-based. In outline:
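Cells are seeded at 5 × 10^5/well and scratched at 80–90% confluence. They are kept in serum-free medium with peptide (10 μM); partner agents are JQ1 5 μM, iJMJD6 10 μM, or ICI 2.5 μM. Wound area is imaged by inverted microscope at 0 and 12 or 24 h. Wound closure % = (A0−A1)/A0 × 100. Three biological repeats.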

Data set [19] can be described thus: Toxicity in BALB/c mouse xenografted with human MCF7 cells assessed as change in liver at 12.5 mg/kg, ip administered every 2 days in presence of 12.5 mg/kg JMJD6 inhibitor. The note with it: in vivo, 48 h. It counts as organism-based. In outline: as §5
The nature of data set [20]: Toxicity in BALB/c mouse xenografted with human MCF7 cells assessed as change in body weight at 12.5 mg/kg, ip administered every 2 days in presence of 12.5 mg/kg JMJD6 inhibitor. The settings on record: in vivo, 48 h. Format: organism-based. In outline:
as §5

Data set [21] is described as follows: Toxicity in BALB/c mouse xenografted with human MCF7 cells assessed as change body weight at 12.5 mg/kg, ip administered every 2 days in presence of 50 mg/kg JQ1. The note with it: in vivo, 48 h. Format: organism-based.

Turning to `CC[C@H](C)[C@H](NC(=O)[C@H](Cc1ccc(O)cc1)NC(=O)[C@@H]1C[C@@H](O)CN1C(=O)[C@H](C)NC(=O)[C@@H](NC(=O)CCCCCNC(=O)[C@H](CCC(=O)O)NC(=O)CNC(=O)[C@H](CS)NC(=O)[C@H](CCCCN)NC(=O)[C@H](Cc1ccccc1)NC(=O)[C@H](CCCCN)NC(=O)[C@H](CCC(N)=O)NC(=O)[C@H](CC(N)=O)NC(=O)[C@H](CCCNC(=N)N)NC(=O)[C@H](CCCNC(=N)N)NC(=O)[C@H](CCCNC(=N)N)NC(=O)[C@H](CCCNC(=N)N)NC(=O)[C@H](CCC(N)=O)NC(=O)[C@H](CCCNC(=N)N)NC(=O)[C@H](CCCNC(=N)N)NC(=O)[C@H](CCCCN)NC(=O)[C@H](CCCCN)NC(=O)[C@H](CCCNC(=N)N)NC(=O)CNC(=O)[C@@H](N)Cc1ccc(O)cc1)[C@@H](C)CC)C(=O)O` (H-YGRKKRRQRRRRNQKFKCGE[Ahx]IA[Hyp]YI-OH), the inhibition entry with T47D [1], in the data set on T47D [3] and in the data set on MDA-MB-231 [18] was “Active” in each case. Also, the result in the data set on MDA-MB-231 [2], in the data set with MCF7 [9], in the data set on Mus musculus, with MCF7 [14] and with MCF7 [17] was Active. In addition, the Activity entry in data set [4], in data set [5], in [7], in data set [8], in data set [11] and in data set [12] was “Non-Toxic” each time. For the same molecule, the Activity entry in data set [16], in data set [19], in [20] and in data set [21] was “Non-Toxic” in each case. In addition, the “fold change (FC)” value amounted to 0.38 in data set [6], 0.38 in [10], 0.63 in data set [13] and 0.58 in data set [15].

With H-YGRKKRRQRRRRNQKFKCGE-OH, the inhibition entry in the data set on T47D [1], in the data set on T47D [3] and in the data set on MDA-MB-231 [18] was “Active” each time. In addition, the outcome in the data set on MDA-MB-231 [2], with MCF7 [9], in the data set with Mus musculus, in the data set on MCF7 [14] and in the data set on MCF7 [17] was Active. The Activity entry in data set [4], in [5], in data set [7], in [8], in data set [11] and in [12] was “Non-Toxic” in each case. For the same molecule, the Activity result in data set [16], in data set [19], in [20] and in data set [21] was “Non-Toxic” each time. Further, the “fold change (FC)” value in data set [6] worked out at 1.04; in data set [10] it was 0.27; in data set [13] it was 1.14; in data set [15] it was 0.68.
